# Experiments:
# [1] = tested on: HCT-116; assay: Inhibition of HCT116 colon carcinoma cell proliferation; assay type: functional, cell-based; details: Homo sapiens
# Summary of the method: (§1)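 SRB colorimetric growth assay. Exponentially growing cells were seeded so they would undergo 3-5 doublings before reaching 85% confluence. Graded compound concentrations were added 18 h later, and cells were incubated 5 days at 37 °C in 5% CO2. Cells were fixed with cold TCA for 1 h at 4 °C, stained with 0.4% SRB in 1% acetic acid, solubilized in 10 mM Tris base, and OD read at 570 nm.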
# [2] = target: Cyclin-dependent kinase 4/cyclin D1 (Homo sapiens, UniProt P11802); assay: Inhibitory concentration against Cyclin-dependent kinase 4-cyclin D1; assay type: protein-complex assay
# Summary of the method: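 CDK4/cyclin D1 came from extracts of insect cells dually infected with baculovirus vectors. Reactions were started with 4 units of enzyme, run 15 min at room temperature, and stopped with EDTA. Product was captured on GSH-Sepharose and counted by scintillation.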
# [3] = target: Cyclin-dependent kinase 2/cyclin E (Homo sapiens, UniProt P24941); assay: Inhibitory concentration against Cyclin-dependent kinase 2-cyclin E; assay type: protein-complex assay
# [4] = tested on: MIA PaCa-2; assay: Inhibition of MiaPaCa2 cell proliferation; assay type: functional, cell-based; details: Homo sapiens; summary of the method: as §1
# [5] = tested on: HT-1080; assay: Inhibition of HT1080 cell proliferation; assay type: functional, cell-based; details: Homo sapiens; summary of the method: as §1
# [6] = tested on: AG1523; assay: Effective concentration against normal human fibroblast cell line AG1523; assay type: functional, cell-based
# Summary of the method: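 Normal human foreskin fibroblasts AG1523 were seeded at a density giving confluence and contact inhibition of growth. Graded compound concentrations were added 18 h later, and cells were incubated 6 days at 37 °C in 5% CO2. Death effects were scored by SRB colorimetry: cold TCA fixation, 0.4% SRB stain, Tris base solubilization, OD at 570 nm.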
# [7] = tested on: B16; assay: Inhibitory activity against B16-F1 cell line; assay type: functional, cell-based; details: Mus musculus
# [8] = target: Cyclin-dependent kinase 1/cyclin B (Homo sapiens, UniProt P06493); assay: Inhibition of Cyclin-dependent kinase 1-cyclin B; assay type: protein-complex assay
# [9] = tested on: HT-29; assay: Inhibition of HT-29 cell proliferation; assay type: functional, cell-based; details: Homo sapiens; summary of the method: as §1
# [10] = tested on: NCI-H460; assay: Inhibition of NCI-H460 cell proliferation; assay type: functional, cell-based; details: Homo sapiens; summary of the method: as §1
# [11] = tested on: PC-3; assay: Inhibition of PC3 cell proliferation; assay type: functional, cell-based; details: Homo sapiens; summary of the method: as §1
# [12] = target: cAMP-dependent protein kinase (PKA) (Homo sapiens, UniProt P22694+P17612+P22612); assay: Inhibition of Protein kinase A (PKA); assay type: protein assay
# [13] = target: Tyrosine-protein kinase ABL1 (Homo sapiens, UniProt P00519); assay: Inhibition of c-Abl tyrosine kinase
# [14] = target: Protein kinase C (PKC); assay: Inhibition of Protein kinase C; assay type: protein assay
# Sequence of Cyclin-dependent kinase 4/cyclin D1 (P11802 whole entry): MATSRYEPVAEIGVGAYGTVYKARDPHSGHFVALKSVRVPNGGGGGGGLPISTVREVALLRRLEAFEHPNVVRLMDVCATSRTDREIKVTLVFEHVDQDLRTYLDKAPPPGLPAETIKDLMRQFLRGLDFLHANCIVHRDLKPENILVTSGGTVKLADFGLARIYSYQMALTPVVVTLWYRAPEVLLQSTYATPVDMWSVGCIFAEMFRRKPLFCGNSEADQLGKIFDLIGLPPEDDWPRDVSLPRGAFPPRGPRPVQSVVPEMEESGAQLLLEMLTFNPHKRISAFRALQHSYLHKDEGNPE
# Sequence of Cyclin-dependent kinase 4/cyclin D1 (P24385 whole entry, further chain): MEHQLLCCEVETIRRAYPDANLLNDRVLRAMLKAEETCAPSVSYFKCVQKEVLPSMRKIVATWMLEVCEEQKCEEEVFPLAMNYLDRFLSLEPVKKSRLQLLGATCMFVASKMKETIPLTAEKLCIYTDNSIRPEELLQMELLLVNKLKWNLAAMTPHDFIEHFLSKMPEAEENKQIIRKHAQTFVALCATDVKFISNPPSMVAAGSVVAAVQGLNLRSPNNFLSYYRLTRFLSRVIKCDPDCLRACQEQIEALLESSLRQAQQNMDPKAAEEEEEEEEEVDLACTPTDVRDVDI
# Sequence of Tyrosine-protein kinase ABL1 (P00519 whole entry): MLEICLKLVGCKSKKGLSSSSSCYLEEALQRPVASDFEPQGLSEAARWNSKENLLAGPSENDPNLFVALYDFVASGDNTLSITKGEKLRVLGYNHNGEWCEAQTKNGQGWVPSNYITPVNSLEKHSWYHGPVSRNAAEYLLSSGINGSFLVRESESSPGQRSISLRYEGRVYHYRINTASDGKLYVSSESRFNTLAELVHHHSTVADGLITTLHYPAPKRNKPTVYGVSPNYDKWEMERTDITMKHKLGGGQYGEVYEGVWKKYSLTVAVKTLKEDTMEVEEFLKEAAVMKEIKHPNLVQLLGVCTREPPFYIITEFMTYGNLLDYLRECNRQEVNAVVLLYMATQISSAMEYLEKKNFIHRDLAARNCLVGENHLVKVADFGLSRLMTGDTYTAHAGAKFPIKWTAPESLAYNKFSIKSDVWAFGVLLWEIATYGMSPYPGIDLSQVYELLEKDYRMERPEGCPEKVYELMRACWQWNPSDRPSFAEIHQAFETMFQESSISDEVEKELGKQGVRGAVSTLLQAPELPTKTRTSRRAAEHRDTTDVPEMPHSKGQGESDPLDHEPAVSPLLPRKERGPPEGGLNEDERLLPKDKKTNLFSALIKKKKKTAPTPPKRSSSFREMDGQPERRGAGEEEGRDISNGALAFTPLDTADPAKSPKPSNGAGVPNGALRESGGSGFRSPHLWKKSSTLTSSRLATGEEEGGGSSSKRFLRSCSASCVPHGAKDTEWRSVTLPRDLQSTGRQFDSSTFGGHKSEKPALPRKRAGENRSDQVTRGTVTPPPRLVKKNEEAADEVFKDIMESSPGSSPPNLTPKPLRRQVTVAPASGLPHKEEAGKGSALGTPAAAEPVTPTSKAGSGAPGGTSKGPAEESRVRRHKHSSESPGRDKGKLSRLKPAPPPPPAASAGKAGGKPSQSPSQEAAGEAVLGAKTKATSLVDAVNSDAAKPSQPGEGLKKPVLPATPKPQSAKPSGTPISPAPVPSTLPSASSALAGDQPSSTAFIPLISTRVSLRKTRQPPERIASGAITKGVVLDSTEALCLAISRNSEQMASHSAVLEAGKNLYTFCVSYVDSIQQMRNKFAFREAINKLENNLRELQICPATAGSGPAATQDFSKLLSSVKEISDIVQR
SMILES,IC50 [2],IC50 [3],also measured
CCCCc1[nH]nc2c1C(=O)c1c(NC(C)=O)cccc1-2,> 3500 nM,> 3500 nM,–
CCOc1ccc(-c2[nH]nc3c2C(=O)c2c(NC(C)=O)cccc2-3)cc1,> 580 nM,> 400 nM,–
NC(=O)Nc1cccc2c1C(=O)c1c-2n[nH]c1C1CCCCC1,> 810 nM,140 nM,–
CCc1[nH]nc2c1C(=O)c1c(NC(=O)CN3CCC(C(N)=O)CC3)cccc1-2,> 2600 nM,> 130 nM,–
CC(=O)Nc1cccc2c1C(=O)c1c-2n[nH]c1-c1cccnc1,> 1600 nM,770 nM,–
CC(=O)Nc1cccc2c1C(=O)c1c-2n[nH]c1C(C)C,> 3700 nM,840 nM,–
CC(=O)Nc1cccc2c1C(=O)c1c-2n[nH]c1-c1sccc1C,> 3100 nM,260 nM,–
NC(=O)Nc1cccc2c1C(=O)c1c-2n[nH]c1C1CC1,1400 nM,140 nM,–
CC(=O)Nc1cccc2c1C(=O)c1c-2n[nH]c1-c1ccc(N2CCOCC2)cc1,860 nM,370 nM,–
CC(C)c1[nH]nc2c1C(=O)c1c(NC(N)=O)cccc1-2,> 1900 nM,84 nM,–
CC(C)c1n[nH]c2c1C(=O)c1c(NC(=O)CN3CCC(C(N)=O)CC3)cccc1-2,> 1300 nM,21 nM,IC50 [1]: 290 nM
NC(=O)C1CCN(CC(=O)Nc2cccc3c2C(=O)c2c-3n[nH]c2C2CCCCC2)CC1,> 570 nM,36 nM,–
CC(=O)Nc1cccc2c1C(=O)c1c-2n[nH]c1-c1ccc(O)cc1,2300 nM,530 nM,–
CC(=O)Nc1cccc2c1C(=O)c1c(-c3ccccc3)n[nH]c1-2,840 nM,240 nM,–
CC(=O)Nc1cccc2c1C(=O)c1c-2n[nH]c1-c1ccc(N2CCCCC2)cc1,680 nM,900 nM,–
CCc1[nH]nc2c1C(=O)c1c(NC(=O)CN3CCC(CN)CC3)cccc1-2,1300 nM,240 nM,–
CC(=O)Nc1cccc2c1C(=O)c1c-2n[nH]c1-c1ccncc1,1300 nM,76 nM,–

SMILES,IC50 [2],IC50 [3],also measured
NC(=O)C1CCN(CC(=O)Nc2cccc3c2C(=O)c2c-3n[nH]c2C2CC2)CC1,> 99 nM,26 nM,IC50 [1]: 120 nM
CC(=O)Nc1cccc2c1C(=O)c1c-2n[nH]c1C1CCCCC1,> 3200 nM,1100 nM,–
CC(=O)Nc1cccc2c1C(=O)c1c-2n[nH]c1C1CC1,> 3700 nM,480 nM,–
Cc1cc(-c2[nH]nc3c2C(=O)c2c(NC(N)=O)cccc2-3)c(C)s1,> 1500 nM,61 nM,–
CC(=O)Nc1cccc2c1C(=O)c1c-2n[nH]c1-c1cc(Cl)sc1Cl,> 2600 nM,> 2600 nM,–
CC(=O)Nc1cccc2c1C(=O)c1c-2n[nH]c1-c1cccs1,4500 nM,180 nM,–
CC(=O)Nc1cccc2c1C(=O)c1c(-c3ccco3)n[nH]c1-2,> 3500 nM,> 1700 nM,–
CC(=O)Nc1cccc2c1C(=O)c1c-2n[nH]c1CC(C)C,> 3500 nM,> 3500 nM,–
CC(=O)Nc1cccc2c1C(=O)c1c-2n[nH]c1C(C)(C)C,> 3500 nM,980 nM,–
CCc1[nH]nc2c1C(=O)c1c(NC(C)=O)cccc1-2,> 3900 nM,1500 nM,–
CC(=O)Nc1cccc2c1C(=O)c1c-2n[nH]c1C,> 4200 nM,11000 nM,–
CCCc1[nH]nc2c1C(=O)c1c(NC(C)=O)cccc1-2,> 3700 nM,> 3700 nM,–
NC(=O)Nc1cccc2c1C(=O)c1c-2n[nH]c1-c1ccco1,840 nM,86 nM,–
CCCCc1ccc(-c2[nH]nc3c2C(=O)c2c(NC(C)=O)cccc2-3)cc1,> 2800 nM,> 560 nM,–
CC(=O)Nc1cccc2c1C(=O)c1c-2n[nH]c1-c1ccc(Oc2ccccc2)cc1,> 2500 nM,> 2500 nM,–
CCCc1ccc(-c2[nH]nc3c2C(=O)c2c(NC(C)=O)cccc2-3)cc1,1900 nM,490 nM,–
CCc1[nH]nc2c1C(=O)c1c(NC(N)=O)cccc1-2,> 2000 nM,290 nM,–

# The next lines start with results.
IC50 [2],IC50 [3],SMILES,also measured
18 nM,26 nM,NCC1CCN(CC(=O)Nc2cccc3c2C(=O)c2c-3n[nH]c2-c2ccc(N3CCOCC3)cc2)CC1,IC50 [1]: 110 nM
110 nM,85 nM,O=C(CN1CCC(O)CC1)Nc1cccc2c1C(=O)c1c-2n[nH]c1-c1ccc(N2CCOCC2)cc1,–
7 nM,15 nM,CN(C)c1ccc(-c2[nH]nc3c2C(=O)c2c(NC(=O)CN4CCC(CN)CC4)cccc2-3)cc1,IC50 [1]: 74 nM
55 nM,29 nM,CN1CCN(CC(=O)Nc2cccc3c2C(=O)c2c-3n[nH]c2-c2ccc(N(C)C)cc2)CC1,–
67 nM,9 nM,NC(=O)Nc1cccc2c1C(=O)c1c-2n[nH]c1-c1ccsc1,IC50 [1]: 360 nM
310 nM,320 nM,CC(=O)Nc1cccc2c1C(=O)c1c-2n[nH]c1-c1ccc(N(C)C)cc1,–
53 nM,13 nM,Cc1ccc(-c2[nH]nc3c2C(=O)c2c(NC(N)=O)cccc2-3)s1,IC50 [1]: 29 nM
150 nM,11 nM,NC(=O)Nc1cccc2c1C(=O)c1c-2n[nH]c1-c1cccs1,IC50 [1]: 41 nM
340 nM,48 nM,CC(C)c1[nH]nc2c1C(=O)c1c(NC(=O)CN3CCC(CN)CC3)cccc1-2,–
130 nM,26 nM,Cn1ccc(-c2[nH]nc3c2C(=O)c2c(NC(N)=O)cccc2-3)c1,IC50 [1]: 64 nM
350 nM,17 nM,Cc1ccsc1-c1[nH]nc2c1C(=O)c1c(NC(N)=O)cccc1-2,IC50 [1]: 140 nM
490 nM,160 nM,CC(=O)Nc1cccc2c1C(=O)c1c(-c3ccc(C)cc3)n[nH]c1-2,–
640 nM,280 nM,CCc1ccc(-c2[nH]nc3c2C(=O)c2c(NC(C)=O)cccc2-3)cc1,–
13 nM,14 nM,COc1ccc(-c2[nH]nc3c2C(=O)c2c(NC(=O)CN4CCC(CN)CC4)cccc2-3)cc1,–
300 nM,130 nM,CCOC(=O)c1ccc(-c2[nH]nc3c2C(=O)c2c(NC(N)=O)cccc2-3)s1,–
340 nM,120 nM,CSc1ccc(-c2[nH]nc3c2C(=O)c2c(NC(C)=O)cccc2-3)cc1,–
190 nM,42 nM,CN1CCN(CC(=O)Nc2cccc3c2C(=O)c2c-3n[nH]c2-c2ccc(N3CCOCC3)cc2)CC1,–
50 nM,33 nM,CN(C)c1ccc(-c2[nH]nc3c2C(=O)c2c(NC(=O)CN4CCC(O)CC4)cccc2-3)cc1,–
430 nM,55 nM,NCC1CCN(CC(=O)Nc2cccc3c2C(=O)c2c-3n[nH]c2C2CC2)CC1,–
110 nM,36 nM,CN(C)c1ccc(-c2[nH]nc3c2C(=O)c2c(NC(=O)CN4CCOCC4)cccc2-3)cc1,–
57 nM,13 nM,NC(=O)Nc1cccc2c1C(=O)c1c(-c3csc(Cl)c3)n[nH]c1-2,IC50 [4]: 260 nM; IC50 [5]: 490 nM; EC50 [6]: > 29000 nM; IC50 [7]: 200 nM; IC50 [8]: 44 nM; IC50 [9]: > 2900 nM; IC50 [10]: 240 nM; IC50 [11]: 690 nM; IC50 [1]: 130 nM; IC50 [12]: > 58000 nM; IC50 [13]: > 60000 nM; IC50 [14]: > 58000 nM
360 nM,–,NCC1CCN(CC(=O)Nc2cccc3c2C(=O)c2c-3n[nH]c2C2CCCCC2)CC1,–
120 nM,37 nM,O=C(CN1CCOCC1)Nc1cccc2c1C(=O)c1c-2n[nH]c1-c1ccc(N2CCOCC2)cc1,–

# — ChEMBL document CHEMBL1136010, “Synthesis and evaluation of indenopyrazoles as cyclin-dependent kinase inhibitors. 3. Structure activity relationships at C3(1,2)” (J Med Chem, 2002)
